Holding throughout (format): functional
For assay [1], the system named is Mycobacterium tuberculosis. Description: Antibacterial activity against multidrug-resistant Mycobacterium tuberculosis H37Rv carrying luxAB incubated for 10 days under low oxygen followed by 28 hrs normoxic recovery by low-oxygen-recovery assay. The gist of the method:
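Low-oxygen-recovery assay using low-oxygen-adapted M. tuberculosis H37Rv luxAB, which carries a luciferase reporter, in 7H12 medium in microplate format. Cultures were incubated 10 days under low oxygen, then given 28 h of normoxic recovery before luminescence was read. MIC is the lowest concentration giving at least a 90% luminescence reduction relative to untreated controls.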

In assay [2] the test system is Mycobacterium tuberculosis. Description: Antibacterial activity against multidrug-resistant Mycobacterium tuberculosis H37Rv carrying luxAB at 128 uM incubated for 10 days under low oxygen followed by 28 hrs normoxic recovery by low-oxygen-recovery assay relative to control.
For assay [3], the system named is Mycobacterium tuberculosis. Put plainly: Antibacterial activity against streptomycin-resistant Mycobacterium tuberculosis after 7 days by microplate alamar blue assay. Conditions: 168 h.
Assay [4] deals with Mycobacterium tuberculosis. Description: Antibacterial activity against clofazimine-resistant Mycobacterium tuberculosis after 7 days by microplate alamar blue assay. The conditions noted are these: 168 h.
Assay [5] has as its system Mycobacterium tuberculosis. Description: Antibacterial activity against isoniazid-resistant Mycobacterium tuberculosis after 7 days by microplate alamar blue assay. Conditions: 168 h. The gist of the method:
(§1)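 Microplate alamar blue assay in 7H12 medium against M. tuberculosis H37Rv ATCC 27294 and against rifampicin-, isoniazid-, streptomycin- and kanamycin-resistant Mtb strains. Bacteria were incubated with test samples for 7 days, then fluorescence was read. MIC is the lowest concentration giving at least a 90% fluorescence reduction relative to untreated controls.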

Assay [6] concerns Mycobacterium tuberculosis. Description: Antibacterial activity against kanamycin-resistant Mycobacterium tuberculosis after 7 days by microplate alamar blue assay. Conditions: 168 h. The procedure, abridged:
as §1

Assay [7] deals with Mycobacterium tuberculosis. Description: Antibacterial activity against rifampicin-resistant Mycobacterium tuberculosis after 7 days by microplate alamar blue assay. The conditions noted are these: 168 h.

Results on 14 compounds are retold here after ChEMBL document CHEMBL1250546, “Synthesis of non-purine analogs of 6-aryl-9-benzylpurines, and their antimycobacterial activities. Compounds modified in the imidazole ring” (Bioorg Med Chem, 2010).

≈ marks a conversion by molar mass, not a printed value. Bounds are passed on as bounds.

In assay [1], `COc1ccc(Cn2ncc3c(-c4ccco4)ncnc32)cc1` returned an MIC above 128 µM. Also, the inhibition at 128 µM in assay [2] was found to be 60%.

Take `COc1ccc(Cn2ccc3c(-c4cccs4)ncnc32)cc1`: the MIC in assay [3] turned out to be 0.26 µM (≈ 0.0836 µg/mL); in assay [1] it was 60 µM (≈ 19.3 µg/mL); in assay [4], 0.18 µM (≈ 0.0579 µg/mL); in assay [5] it was 0.14 µM (≈ 0.045 µg/mL); in assay [6], 0.12 µM (≈ 0.0386 µg/mL); in assay [7], 0.13 µM (≈ 0.0418 µg/mL).

For `O=[N+]([O-])c1cn2c(n1)OC[C@@H](OCc1ccc(OC(F)(F)F)cc1)C2` [PRETOMANID], the MIC in assay [3] was 0.1 µM (≈ 0.0359 µg/mL); in assay [4], 0.54 µM (≈ 0.194 µg/mL); in assay [5] it was 0.07 µM (≈ 0.0251 µg/mL); in assay [6], 0.22 µM (≈ 0.079 µg/mL); in assay [7], 0.17 µM (≈ 0.0611 µg/mL).

`COc1ccc(Cn2cnc3c(-c4ccco4)nc(Cl)nc32)cc1`: the MIC was 0.56 µM (≈ 0.191 µg/mL) in assay [3]; above 128 µM in assay [1]; 0.47 µM (≈ 0.16 µg/mL) in assay [4]; 0.15 µM (≈ 0.0511 µg/mL) in assay [5]; 0.16 µM (≈ 0.0545 µg/mL) in assay [6]; 0.15 µM (≈ 0.0511 µg/mL) in assay [7]. In assay [2], this compound had an inhibition at 128 µM of 82%.

For the compound `CN[C@@H]1[C@H](O[C@H]2[C@H](O[C@H]3[C@H](O)[C@@H](O)[C@H](N=C(N)N)[C@@H](O)[C@@H]3N=C(N)N)O[C@@H](C)[C@]2(O)C=O)O[C@@H](CO)[C@H](O)[C@H]1O` [STREPTOMYCIN], the MIC in assay [3] was above 16 µM; in assay [4], 0.33 µM (≈ 0.192 µg/mL); in assay [5], 0.13 µM (≈ 0.0756 µg/mL); in assay [6], 0.98 µM (≈ 0.57 µg/mL); in assay [7] it was 0.21 µM (≈ 0.122 µg/mL).

Regarding `COc1c(N2C[C@@H]3CCCN[C@@H]3C2)c(F)cc2c(=O)c(C(=O)O)cn(C3CC3)c12` [MOXIFLOXACIN], the MIC in assay [5] turned out to be 0.3 µM (≈ 0.12 µg/mL); in assay [6] it was 0.34 µM (≈ 0.136 µg/mL).

With `COc1ccc(Cn2nnc3c(-c4ccco4)ncnc32)cc1`, the MIC in assay [1] was above 128 µM. Further, testing at 128 µM in assay [2] gave an inhibition of 61%.

On to `COc1ccc(Cn2ccc3c(-c4cccs4)nc(Cl)nc32)cc1`, for which the MIC is 0.06 µM (≈ 0.0214 µg/mL) in assay [3]; 120 µM (≈ 42.7 µg/mL) in assay [1]; below 0.05 µM in assay [4]; 0.09 µM (≈ 0.032 µg/mL) in assay [5]; 0.08 µM (≈ 0.0285 µg/mL) in assay [6]; 0.14 µM (≈ 0.0498 µg/mL) in assay [7].

Turning to `NNC(=O)c1ccncc1` [ISONIAZID], the MIC in assay [3] is 0.24 µM (≈ 0.0329 µg/mL); in assay [5], above 8 µM; in assay [6], 0.39 µM (≈ 0.0535 µg/mL); in assay [7], 0.25 µM (≈ 0.0343 µg/mL).

On to `COc1ccc(Cn2ccc3c(-c4ccco4)ncnc32)cc1`, for which the MIC in assay [3] was 0.18 µM (≈ 0.055 µg/mL); in assay [1], above 128 µM; in assay [4] it was 0.16 µM (≈ 0.0489 µg/mL); in assay [5], 0.13 µM (≈ 0.0397 µg/mL); in assay [6], 0.1 µM (≈ 0.0305 µg/mL); in assay [7], 0.14 µM (≈ 0.0427 µg/mL). In assay [2], this compound had an inhibition at 128 µM of 82%.

As to `COc1ccc(Cn2cnc3c(-c4ccco4)ncnc32)cc1`, the MIC in assay [1] was above 128 µM. This compound also had an inhibition at 128 µM in assay [2] of 88%.

Turning to `COc1ccc(Cn2ccc3c(-c4ccco4)nc(OC)nc32)cc1`, the MIC in assay [3] worked out at 0.09 µM (≈ 0.0302 µg/mL); in assay [1], 87 µM (≈ 29.2 µg/mL); in assay [4] it was 0.07 µM (≈ 0.0235 µg/mL); in assay [5], 0.09 µM (≈ 0.0302 µg/mL); in assay [6], 0.1 µM (≈ 0.0335 µg/mL); in assay [7], 0.09 µM (≈ 0.0302 µg/mL).

Take `CO[C@H]1/C=C/O[C@@]2(C)Oc3c(C)c(O)c4c(O)c(c(/C=N/N5CCN(C)CC5)c(O)c4c3C2=O)NC(=O)/C(C)=C\C=C\[C@H](C)[C@H](O)[C@@H](C)[C@@H](O)[C@@H](C)[C@H](OC(C)=O)[C@@H]1C` [RIFAMPIN]: the MIC in assay [3] is 0.04 µM (≈ 0.0329 µg/mL); in assay [4], 0.02 µM (≈ 0.0165 µg/mL); in assay [5] it was 0.02 µM (≈ 0.0165 µg/mL); in assay [6], 0.02 µM (≈ 0.0165 µg/mL); in assay [7], above 4 µM.

In the case of `COc1ccc(Cn2ccc3c(-c4ccco4)nc(Cl)nc32)cc1`, the MIC is 0.08 µM (≈ 0.0272 µg/mL) in assay [3]; above 128 µM in assay [1]; 0.06 µM (≈ 0.0204 µg/mL) in assay [4]; 0.12 µM (≈ 0.0408 µg/mL) in assay [5]; 0.1 µM (≈ 0.034 µg/mL) in assay [6]; 0.1 µM (≈ 0.034 µg/mL) in assay [7]. This compound also yielded an inhibition at 128 µM in assay [2] of 88%.
